Entries after “also recorded” stand apart in the source; their conditions may differ.
Legend:
L02 [1] = type: cell-based, human
C57BL/6 adult mice [2] = test: AAI-induced renal fibrosis model in adult mice; type: in vivo
How it was run: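 Renal fibrosis model in 8-week-old male C57BL/6 mice. A single AAI injection (10 mg/kg i.p.) was given; controls received NaHCO₃. SFII (30 or 60 mg/kg) was gavaged 12 h before AAI and then daily for 3 days; AAI-only mice received olive oil by the same schedule. Animals were killed 14 days after AAI, with body weight monitored.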

L02 [3] = test: Cell proliferation assay; type: cell-based, human
How it was run: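 CCK-8 proliferation in L02 cells (DMEM, 10% FBS, 37 °C, 5% CO₂). Cells were plated overnight in 96-well plates, then given AAI (dissolved in 1% NaHCO₃) and/or SFII (dissolved in DMSO). At 0, 24 and 48 h, medium was swapped for CCK-8 reagent, incubated 2 h at 37 °C, and absorbance was read at 450 nm.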

HK-2 [4] = test: Cell proliferation assay; type: cell-based, human
How it was run: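 HK-2 cells were kept in DMEM/F12 with 10% FBS and 1% antibiotic-antimycotic at 37 °C, 5% CO₂. They were seeded in 96-well plates overnight, then treated with AAI (in 1% NaHCO₃) and SFII (in DMSO) for 48 h. Medium was replaced with CCK-8 reagent for 2 h at 37 °C, and absorbance was read at 450 nm.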

HK-2 [5] = type: cell-based, human
C57BL/6 adult mice [6] = test: AAI-induced acute renal injury model in adult mice; type: in vivo
How it was run: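 Male C57BL/6 mice aged 8 weeks received AAI 5 mg/kg i.p. for three consecutive days, with NaHCO₃ as the vehicle control. SFII 30 or 60 mg/kg was given by oral gavage 12 h before AAI and at each injection. Mice were killed 3 days after the first AAI dose. Blood creatinine was measured. Kidney sections were stained with Sirius red (37 °C, 30 min), and the stained fibrotic area was calculated.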

[7] = test system: liver of adult and infant mice; test: DNA damage in liver of adult and infant mice; type: in vivo; details: AAI 20 mg/kg, 24 h
How it was run: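 Adult mice and 14-day-old infant mice were injected with PBS (negative control), diethylnitrosamine (positive control) or AAI 20 mg/kg, and killed after 24 h. Liver protein was extracted in lysis buffer and quantified by BCA. Proteins were separated by SDS-PAGE, transferred to nitrocellulose and imaged on an infrared scanner for DNA-damage markers.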

NQO1 [8] = molecular target: T1, NQO1 (Homo sapiens, UniProt P15559); test: NQO1 enzyme activity test; type: biochemical
T1 sequence (P15559 whole entry): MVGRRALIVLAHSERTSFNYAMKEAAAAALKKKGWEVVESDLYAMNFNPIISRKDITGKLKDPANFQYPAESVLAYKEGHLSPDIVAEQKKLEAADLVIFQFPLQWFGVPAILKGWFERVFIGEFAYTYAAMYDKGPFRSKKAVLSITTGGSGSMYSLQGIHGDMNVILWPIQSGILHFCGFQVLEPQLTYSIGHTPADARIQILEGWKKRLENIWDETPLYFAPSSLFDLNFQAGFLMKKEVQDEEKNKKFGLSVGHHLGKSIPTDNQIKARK

L02 [9] = test: Flow cytometry analysis of apoptosis in L02; type: cell-based, human
How it was run: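 L02 cells were plated in 6-well plates overnight, then treated with AAI (20 or 50 μM) with or without SFII (5 or 10 μM) for 24 h. Cells were trypsinised, spun at 1000 rpm for 3 min, washed in PBS, and stained with Annexin V-FITC or -APC plus PI for 20 min at room temperature in the dark. Flow cytometry counted Annexin V⁺/PI⁺ and Annexin V⁺/PI⁻ cells as apoptotic.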

HK-2 [10] = test: Flow cytometry analysis of apoptosis in HK-2; type: cell-based, human; details: AAI with SFII (10 or 20 μM), 24 h
infant mice [11] = test: AAI-induced liver cancer model in infant mice; type: in vivo
HK-2 [12] = test: qRT-PCR of apoptosis-related genes in HK-2; type: cell-based, human; details: AAI with SFII, 24 h
How it was run: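 HK-2 cells (DMEM/F12, 10% FBS, 1% antibiotic-antimycotic, 37 °C, 5% CO₂) were treated with AAI, SFII, or both for 24 h. Expression of apoptosis-related genes was then measured by qRT-PCR.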

L02 [13] = test: ALT and AST in culture medium of L02; type: cell-based, human; details: AAI (20 or 50 μM) with SFII (5 or 10 μM), 24 h, vs AAI alone
How it was run: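 L02 cells were grown in DMEM with 10% FBS and 1% antibiotic-antimycotic at 37 °C, 5% CO₂. Cells were exposed to AAI (20 or 50 μM) with or without SFII (5 or 10 μM) for 24 h. Culture medium was then collected, and ALT and AST were measured with clinical aminotransferase test kits.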

infant mice [14] = test: Infant mice acute injury model; type: in vivo
How it was run: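 Male infant mice on postnatal day 14 were injected with NaHCO₃ or AAI. SFII 10 mg/kg was given 12 h before AAI; control groups were pretreated with olive oil 12 h before injection. Mice were killed 24 h after AAI. Liver and kidney were analysed by Western blot. For TUNEL, sections were quenched with 0.3% H₂O₂ (30 min, room temperature), incubated with TUNEL mix for 2 h at 37 °C in the dark, then streptavidin-HRP for 30 min at 37 °C. Apoptotic cell percentage was calculated.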

NQO1 [15] = molecular target: T1, NQO1; test: NQO1 activity assay in L02 cells; type: cell-based; details: 8 h
How it was run: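 An NQO1-knockdown L02 line was made by infecting cells at 50% density with concentrated shNQO1 or shNC lentivirus plus polybrene for 10 h, then selecting with puromycin (2 μg/mL) for 48 h. Knockdown was verified by qRT-PCR and Western blot. NQO1 activity was measured with a commercial kit, reading absorbance at 440 nm.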

NQO1 [16] = molecular target: NQO1 (Mus musculus, UniProt Q64669); test: NQO1 activity in kidney and liver tissues of mice; type: in vivo; details: adult mice, SFII 30, 60 mg/kg orally, 2.5 h
NQO1 (Mus musculus, UniProt Q64669), sequence (Q64669 2-274 limits assumed): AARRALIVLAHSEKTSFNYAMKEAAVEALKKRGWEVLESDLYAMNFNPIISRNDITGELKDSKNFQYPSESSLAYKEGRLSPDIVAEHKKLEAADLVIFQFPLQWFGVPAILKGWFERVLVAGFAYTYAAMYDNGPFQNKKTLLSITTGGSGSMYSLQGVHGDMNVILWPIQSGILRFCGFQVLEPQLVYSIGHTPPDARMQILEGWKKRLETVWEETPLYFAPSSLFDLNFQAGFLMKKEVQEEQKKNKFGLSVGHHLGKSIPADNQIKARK
How it was run: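 NQO1 activity in mouse kidney and liver samples was measured with a commercial NQO1 activity assay kit. Sample and reaction buffer were mixed in 96-well plates, and absorbance was read at 440 nm.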

NQO1 [17] = molecular target: T1, NQO1; test: NQO1 activity assay in HK-2 cells; type: cell-based; details: HK-2, 5 μM, 8 h, vs control group
How it was run: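 HK-2 cells (DMEM/F12, 10% FBS, 37 °C, 5% CO₂) were treated with test compound at 5 μM for 8 h before protein extraction. NQO1 activity was measured with a commercial NQO1 activity kit, reading absorbance at 440 nm on a microplate reader.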

Blood coagulation assay = type: in vivo; details: C57BL/6 adult mice, 6 mg/kg orally, 24 h
How it was run: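 Adult C57BL/6 mice (4 per group) received test compound orally at 6 mg/kg and were killed 24 h later. Blood was analysed for activated partial thromboplastin time, prothrombin time and thrombin time.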

L02 [18] = test: qRT-PCR of apoptotic-related genes in L02; type: cell-based, human; details: AAI (20 or 50 μM) with SFII, 24 h
NQO1 [19] = molecular target: T1, NQO1; test: Surface plasmon resonance; type: binding
NQO1 [20] = molecular target: T1, NQO1; test: Comprehensive 2D NQO1 biochromatography retention; type: binding; details: 2D NQO1 column/C18 column/TOFMS
[21] = adult mice renal fibrosis model

COc1cccc2c1cc([N+](=O)[O-])c1c(C(=O)O)cc3c(c12)OCO3 [AAI, Aristolochic acid I, reference compound]
γ-H2AX expression (DNA damage) in L02 (L02 [1]; AAI 20 μM): considerable increase
body weight, AAI (C57BL/6 adult mice [2]; [21]): intensive weight loss
anti-proliferative effect in L02 (L02 [3]; AAI 0, 5, 10, 20, 50, or 100 μM, 48 h): gradually intensified
AAI-induced proliferation inhibition in HK-2 (HK-2 [4]; different doses of AAI, compared with L02): better tolerance
expression of γ-H2AX in HK-2 (HK-2 [5]; AAI dose gradient, particularly at 100 μM): increase
elevation of blood CRE, fold change (C57BL/6 adult mice [6]; adult mice, AAI 5 mg/kg i.p. for 3 days, AAI alone): over 1.5
DNA damage in the liver of adult mice [7]: scarcely caused DNA damage
γ-H2AX in the liver of infant mice ([7]; age 14 days): upregulation of γ-H2AX

COc1cccc(O)c1-c1cc(=O)c2c(O)c(OC)c(OC)c(OC)c2o1 [SFII, skullcapflavone II]
IC50 (NQO1 [8]): 2.87 µM
expression of P53, cleaved caspase-3, cleaved-PARP-1 and γ-H2AX in L02 (L02 [1]; AAI (20 or 50 μM) with SFII, 24 h): efficaciously decrease
percentage of apoptotic cells in L02 (L02 [9]; AAI (20 μM, 50 μM) with SFII (5 or 10 μM), 24 h, vs AAI alone): significantly decreased
apoptosis of L02, SFII alone (L02 [9]; SFII treatment alone): did not affect
percentage of apoptotic cells in HK-2 (HK-2 [10]): reduced the percentage of apoptotic cells in HK-2 in a dose-dependent manner
renal histology (H&E and Sirius red staining) (C57BL/6 adult mice [2]; SFII 30 or 60 mg/kg gavage + single AAI 10 mg/kg i.p., day 14): effectively relieved renal tubular atrophy and interstitial fibrosis
body weight, mice pretreated with SFII (C57BL/6 adult mice [2]; [21]): no significant change
number of tumors per liver (infant mice [11]; SFII 10, 30 or 60 mg/kg gavage 12 h before AAI 20 mg/kg, 16 weeks, dose-independently): significant decrease
kidney fibrosis (infant mice [11]; SFII pretreated, 16 weeks after AAI administration): notably relieved
inhibitory effect of AAI on cell proliferation in L02 (L02 [3]; AAI 20 μM + SFII 5 or 10 μM, 48 h, vs AAI alone): significantly relieved
cell proliferation of L02, SFII alone (L02 [3]; SFII alone): barely affected
expression of apoptosis-related genes BAX, NOXA, PUMA, and BAK in HK-2 (HK-2 [12]): downregulated
ALT level in culture supernatant of L02 (L02 [13]): decreased
AST level in culture supernatant of L02 (L02 [13]): decreased
expression of DNA damage and apoptosis-related proteins in liver and kidney (infant mice [14]; SFII 10 mg/kg 12 h before AAI 20 mg/kg, 24 h): significantly decreased
cell apoptosis and interstitial fibrosis in kidney (infant mice [14]; SFII 10 mg/kg pre-treated + AAI 20 mg/kg): reduced cell apoptosis as well as interstitial fibrosis
proportion of apoptotic cells in the liver (infant mice [14]; SFII 10 mg/kg pre-treated, vs AAI alone): decreased
inhibitory capability to NQO1 activity in L02 (NQO1 [15]; L02, 5 μM): significantly higher than oroxylin A
NQO1 activity of shNQO1-L02 (NQO1 [15]; NQO1 knockdown L02, SFII 5 μM): further reduced
NQO1 enzyme activity in kidney and liver in vivo (NQO1 [16]): good inhibitory effect
inhibition of NQO1 activity in HK-2 (NQO1 [17]): more efficient NQO1 inhibitory effect
activated partial thromboplastin time (APTT) (Blood coagulation assay; 6 mg/kg): not significantly altered; also recorded: barely prolonged
prothrombin time (PT) (Blood coagulation assay; 6 mg/kg): not significantly altered; also recorded: barely prolonged
thrombin time (TT) (Blood coagulation assay; 6 mg/kg): not significantly altered; also recorded: barely prolonged
AAI-induced inhibition of cell proliferation in HK-2 (HK-2 [4]; AAI 100 μM with SFII, 48 h): partially alleviated
expression of γ-H2AX and downstream pro-apoptotic signaling in HK-2 (HK-2 [5]; AAI with SFII, 24 h): significantly decrease
mRNA levels of BAX, NOXA, PUMA, and BAK in L02 (L02 [18]): significantly downregulate
Kd (NQO1 [19]): 4.2 µM
expressions of γ-H2AX, P53, cleaved-caspase-3, and cleaved-PARP-1 protein in kidney (C57BL/6 adult mice [6]; SFII 30 or 60 mg/kg oral + AAI 5 mg/kg): downregulated
blood CRE (C57BL/6 adult mice [6]; SFII 30 or 60 mg/kg oral + AAI 5 mg/kg, 3 days, vs AAI alone): significantly declined
fibrosis area of kidney (Sirius red staining) (C57BL/6 adult mice [6]; SFII 30 or 60 mg/kg oral + AAI 5 mg/kg, vs AAI alone, dose-dependent): significantly limited
retention on NQO1 biochromatography (NQO1 [20]): retention behaviors

C[C@@H]1C[C@H]2[C@@H]3CCC4=CC(=O)C=C[C@]4(C)[C@@]3(F)[C@@H](O)C[C@]2(C)[C@@]1(O)C(=O)CO [dexamethasone, reference compound]
retention on NQO1 biochromatography (NQO1 [20]): no retention

O=c1oc2ccccc2c(O)c1Cc1c(O)c2ccccc2oc1=O [dicoumarol, reference compound]
activated partial thromboplastin time (APTT) (Blood coagulation assay): significantly elevate
prothrombin time (PT) (Blood coagulation assay): significantly elevate
thrombin time (TT) (Blood coagulation assay): significantly elevate

COc1c(O)cc2oc(-c3ccccc3)cc(=O)c2c1O [oroxylin A]
IC50 (NQO1 [8]): 0.93 µM
inhibition of NQO1 activity in HK-2 (NQO1 [17]): did not notably inhibit
activated partial thromboplastin time (APTT) (Blood coagulation assay): not significantly altered
prothrombin time (PT) (Blood coagulation assay): not significantly altered
thrombin time (TT) (Blood coagulation assay): not significantly altered
Kd (NQO1 [19]): 0.873 µM
retention on NQO1 biochromatography (NQO1 [20]): retention behaviors

COc1cc(O)c2c(=O)cc(-c3ccccc3)oc2c1 [tectochrysin]
retention on NQO1 biochromatography (NQO1 [20]): retention behaviors

COc1c(O)cc(O)c2c(=O)cc(-c3ccccc3)oc12 [wogonin]
IC50 (NQO1 [8]): 10.1 µM
retention on NQO1 biochromatography (NQO1 [20]): retention behaviors

From paper PMC9876410 (Acta Pharmacologica Sinica, 2023)
